From ChEMBL document CHEMBL1833964, “Synthesis, structure-activity relationship and in vitro biological evaluation of N-arylethyl isoquinoline derivatives as Coxsackievirus B3 inhibitors” (Bioorg Med Chem Lett, 2011)

Tests used:
Enterovirus A71 = test: Antiviral activity against Enterovirus 71 infected in african green monkey vero cells assessed as inhibition of viral replication by Reed-Muench analysis; format: functional, organism-based; settings: Enterovirus A
Coxsackievirus B3 = test: Antiviral activity against Coxsackievirus B3 infected in african green monkey vero cells assessed as inhibition of viral replication by Reed-Muench analysis; format: functional, organism-based; settings: Enterovirus B
Method in brief: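 Vero monolayers infected with 100 TCID50 CVB3, then kept in maintenance medium (MEM plus 2% FBS) with or without test compound at various concentrations. Viral CPE was scored once the virus control reached 4+. The 50% inhibitory concentration came from Reed and Muench analysis. Three independent experiments.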

[1] = Selectivity index, ratio of TC50 for african green monkey vero cells to IC50 for Coxsackievirus B3; format: toxicity, cell-based; settings: read-out: Selectivity Index
Method in brief: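 Selectivity index is TC50 divided by IC50. TC50 is from 48 h CPE monitoring of compound-treated uninfected Vero monolayers. IC50 is from CPE scoring at 4+ virus control in Vero cells infected with 100 TCID50 CVB3 and kept in MEM with 2% FBS. Both values came from Reed and Muench analysis, in triplicate experiments.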

[2] = Cytotoxicity against african green monkey Vero cells infected with Coxsackievirus B3 assessed as growth inhibition after 48 hrs by Reed-Muench analysis; format: cell-based; settings: chlorocebus sabaeus, read-out: TC50
Method in brief: (§1)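 Vero cells plated at 2.5 × 10^4 per well and grown 24 h to a monolayer, then exposed to a range of test compound concentrations for 48 h at 37 °C. Cell damage was monitored as CPE, and TC50 came from Reed and Muench analysis. Each experiment was run three times.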

[3] = Cytotoxicity against african green monkey Vero cells infected with Enterovirus 71 assessed as growth inhibition after 48 hrs by Reed-Muench analysis; format: cell-based; settings: chlorocebus sabaeus, read-out: TC50; method in brief: as §1
[4] = Selectivity index, ratio of TC50 for african green monkey vero cells to IC50 for Enterovirus 71; format: toxicity, cell-based; settings: read-out: Selectivity Index

| Structure (SMILES) | IC50 (Enterovirus A71) | IC50 (Coxsackievirus B3) | selectivity ratio [1] | CC50 at 48 h [2] | CC50 at 48 h [3] | selectivity ratio [4] |
| --- | --- | --- | --- | --- | --- | --- |
| Oc1ccc2cc[n+](CCc3ccccc3)cc2c1 | 152 µM | 25 µM | 15.6 | 389 µM | 534 µM | 3.5 |
| COc1ccc2cc[n+](CCc3ccccc3)cc2c1O |  | 91.1 µM | 3.9 | 352 µM |  |  |
| COc1ccc2cc[n+](CCc3ccccc3C)cc2c1O |  | > 337 µM |  | 584 µM |  |  |
| COc1ccc(CC[n+]2ccc3ccc(OC)c(O)c3c2)cc1 |  | > 107 µM |  | 464 µM |  |  |
| COc1ccc2cc[n+](CCc3ccccc3)cc2c1OC |  | 209 µM | 2.8 | 584 µM |  |  |
| COc1cc2cc[n+](CCc3ccccc3)cc2cc1OC |  | > 337 µM |  | 1010 µM |  |  |
| COc1ccc2cc[n+](CCc3ccc(F)cc3)cc2c1OC |  | > 320 µM |  | 1380 µM |  |  |
| COc1ccc(CC[n+]2ccc3ccc(OC)c(OC)c3c2)cc1 |  | > 11.4 µM |  | 49.5 µM |  |  |
| c1ccc(CC[n+]2ccc3ccc4c(c3c2)OCO4)cc1 | 91.1 µM | 30.4 µM | 26.8 | 815 µM | 820 µM | 9 |
| Fc1ccc(CC[n+]2ccc3ccc4c(c3c2)OCO4)cc1 | 45.8 µM | > 335 µM |  | 581 µM | 420 µM | 9.2 |
| COc1cc2cc[n+](CCc3ccc(F)cc3)cc2cc1OC | 107 µM | > 320 µM |  | 665 µM | 864 µM | 8.1 |
| COc1cc2cc[n+](CCc3ccccc3F)cc2cc1OC |  | > 53.3 µM |  | 206 µM |  |  |
| COc1cc2cc[n+](CCc3cccc(Cl)c3)cc2cc1OC |  | > 33.9 µM |  | 131 µM |  |  |
| COc1cc2cc[n+](CCc3ccccc3C)cc2cc1OC |  | > 323 µM |  | 970 µM |  |  |
| COc1cc2c[n+](CCc3ccccc3C)ccc2cc1O |  | 112 µM | 2.1 | 234 µM |  |  |
| COc1cc2c[n+](CCc3ccccc3F)ccc2cc1O |  | > 111 µM |  | 333 µM |  |  |
| Oc1ccc2cc[n+](CCc3cccc(Cl)c3)cc2c1 |  | > 38.6 µM |  | 200 µM |  |  |
| Oc1ccc2cc[n+](CCc3ccc(F)cc3)cc2c1 |  | > 336 µM |  | 1100 µM |  |  |
| Cc1ccccc1CC[n+]1ccc2ccc(O)cc2c1 |  | 371 µM | 2.1 | 772 µM |  |  |
| COc1ccccc1CC[n+]1ccc2ccc(O)cc2c1 |  | > 352 µM |  | 1060 µM |  |  |
| COc1cc2c[n+](CCc3ccccc3)ccc2c(OC)c1OC |  | > 927 µM |  | 2780 µM |  |  |
| COc1ccc(CC[n+]2ccc3c(OC)c(OC)c(OC)cc3c2)cc1 |  | > 10.6 µM |  | 46 µM |  |  |
| NC(=O)c1ncn([C@@H]2O[C@H](CO)[C@@H](O)[C@H]2O)n1 [RIBAVIRIN] | 2120 µM | 910 µM |  |  |  |  |
